In brackets after ≈: the same amount, converted by molar mass. Several values for one entry are separate records, joined by “and”; a condition that tells them apart may be missing. Identical values can stand only once. Where a SMILES comes first, the peptide text is derived from it. Where no end group is shown, it is not given here. [ ]: non-standard residue; d: D form. Orn = NCCC[C@H](N)C(=O)O; Ahx = NCCCCCC(=O)O
How the values were obtained:
HEK-293 = assay: MTT cytotoxicity, HEK-293 control cells; assay type: cell-based; details: for CC50 HEK-293: MTT, peptide 0-200 μg/mL, 2 h, 37 °C, n = 3; for Selectivity Index HEK-293/HT-29: SI = CC50/IC50
In short: (§1)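 Cells are grown in RPMI-1640 with 10% FBS, seeded at 1 × 10^4 per well, and synchronized for 24 h. Medium is replaced with peptide (0–200 μg/mL) in the same medium for 2 h at 37 °C. MTT (5 mg/mL solution) is added for 4 h at 37 °C, and formazan is dissolved in DMSO for 30 min at 37 °C. Absorbance is read at 570 nm.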

[1] = MTT cytotoxicity, HEK-293 control cells; assay type: cell-based; details: Caco-2
In short: as §1

Caco-2 = assay: MTT viability test, Caco-2 colon cancer cells; assay type: cell-based; details: Caco-2, MTT
human fibroblasts = assay: MTT cytotoxicity, fibroblasts control cells; assay type: cell-based; details: for CC50 fibroblasts: MTT, peptide 0-200 μg/mL, 2 h, 37 °C, n = 3; for Selectivity Index fibroblasts/HT-29: SI = CC50/IC50
Vero cells = assay: MTT cytotoxicity, Vero control cells; assay type: cell-based; details: for CC50 Vero: MTT, peptide 0-200 μg/mL, 2 h, 37 °C, n = 3; for Selectivity Index Vero/HT-29: SI = CC50/IC50
In short: as §1

[2] = MTT cytotoxicity, Vero control cells; assay type: cell-based; details: Caco-2
In short: as §1

erythrocytes = assay: Hemolytic activity; assay type: cell-based, human; details: SI = hemolysis10%/IC50
In short: (§2)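 Erythrocytes from healthy O+ donors (EDTA blood) are spun at 500 rpm and washed 3× in 0.9% saline. Peptide (final 200 to 6.2 μg mL−1) is mixed 1:1 with 2% hematocrit suspension for 2 h at 37 °C, then spun 2500 rpm for 5 min. Supernatant A450 is read. Positive controls are distilled water and Tween 20; the negative is 0.9% saline. The readout is the concentration causing 10% hemolysis.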

Hemolytic activity = assay type: cell-based, human; details: Caco-2
In short: as §2

Du-145 = assay: MTT viability test, Du-145 prostate cancer cells; assay type: cell-based; details: for IC50 Du-145: peptide 0-200 μg/mL during 2 h, mean ± SE n = 3; for IC50: read-out: IC50 Du-145, peptide 0-200 μg/mL during 2 h, mean ± SE n = 3
In short: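 Du-145 cells are seeded at 1 × 10^4 per well and synchronized for 24 h. They are exposed to peptide (0–200 μg/mL) in medium for 2 h at 37 °C. MTT (5 mg/mL solution) is added for 4 h at 37 °C, DMSO solubilization runs 30 min at 37 °C, and A570 is read. Data are mean ± SE, n = 3.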

[3] = MTT cytotoxicity, fibroblasts control cells; assay type: cell-based, human; details: Caco-2
Galleria mellonella [4] = assay: Galleria mellonella toxicity test; assay type: in vivo; details: 20-100 mg/Kg, 10 days, Kaplan-Meyer, n = 2
Galleria mellonella [5] = details: at 33 mg/kg; cited from earlier work

Compound	CC50 HEK-293 (HEK-293)	Selectivity Index HEK-293/HT-29 (HEK-293)	selectivity ratio [1]	decrease of IC50 in Caco-2 cells compared to the parent peptide RWQWRWQWR (Caco-2)	CC50 fibroblasts (human fibroblasts)	Selectivity Index fibroblasts/HT-29 (human fibroblasts)	CC50 Vero (Vero cells)	Selectivity Index Vero/HT-29 (Vero cells)	selectivity ratio [2]	Selectivity Index erythrocytes/HT-29 (erythrocytes)	selectivity ratio (Hemolytic activity)	IC50 Du-145 (Du-145) [mg/L]	IC50 (Du-145) [µM]	fold increase in potency against Caco-2 versus parent peptide (Caco-2) [fold]	selectivity ratio [3]	toxicity (Galleria mellonella [4])	mortality in Galleria (previous study) (Galleria mellonella [5]) [%]
N=C(N)NCCC[C@H](NC(=O)[C@H](Cc1c[nH]c2ccccc12)NC(=O)[C@H](CCC(N)=O)NC(=O)[C@H](Cc1c[nH]c2ccccc12)NC(=O)[C@H](CCCNC(=N)N)NC(=O)[C@H](Cc1c[nH]c2ccccc12)NC(=O)[C@H](CCC(N)=O)NC(=O)[C@H](Cc1c[nH]c2ccccc12)NC(=O)[C@H](CCCNC(=N)N)NC(=O)CCCCCN)C(N)=O [Ahx-[Pal]] (H-[Ahx]RWQWRWQWR-NH2)	86 μM and 132 μg/mL	0.7	2.2	approx. 50%	98 μM and 157 μg/mL	0.8	40 μM and 64 μg/mL	0.3	1	>1.1	> 3.1						
N=C(N)NCCC[C@H](NC(=O)[C@H](Cc1c[nH]c2ccccc12)NC(=O)[C@H](CCC(N)=O)NC(=O)[C@H](Cc1c[nH]c2ccccc12)NC(=O)[C@@H](N)CCCNC(=N)N)C(=O)N[C@@H](Cc1c[nH]c2ccccc12)C(=O)N[C@@H](CCC(N)=O)C(=O)N[C@@H](Cc1c[nH]c2ccccc12)C(=O)N[C@@H](CCCN)C(N)=O [^9[Orn] [Pal]] (H-RWQWRWQW[Orn]-NH2)	51 μM and 74 μg/mL	0.5	1.3	approx. 50%	55 μM and 79 μg/mL	0.5	46 μM and 67 μg/mL	0.4	1.2	>1.3	> 3.4	89 (≈ 61.6 µM)	62	2	1.4	did not show any significant toxicity	
N.N.[Cl][Pt][Cl] [cisplatin]																	60
RWQWRWQWR-NH2 [[Pal]]	68 μM and 101 μg/mL	0.7	0.8		> 134 μM and > 200 μg/mL		21 μM and 31 μg/mL		0.2	1.3	1.6	60	40				
